Active and inactive are the calls of the source. No cut-off for these calls is given here.
Experiments:
HBMEC-2 [1] = test: Protection against H2O2-induced apoptosis in human HBMEC2 cells assessed as reduction in cell disruption at 1.56 to 6.25 uM preincubated for 24 hrs followed by H2O2 addition measured after 4 hrs by Giemsa staining based inverted phase contrast microscopic analysis; type: functional
Method in brief: (§1)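 Cells at 3.5×10^4 cells/mL in 24-well plates were pretreated 24 h with compound at three concentrations, then H2O2 (4.8 mM stock) for 4 h. After PBS washes, cells were fixed in 4% paraformaldehyde/70% cold ethanol for 10 min. Staining was 6% Giemsa or DAPI for 5 min in the dark. Random fields were photographed at 200× by microscope, alongside control and model groups.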

SH-SY5Y [2] = test: Protection against H2O2-induced apoptosis in human SH-SY5Y cells assessed as decrease in nuclear fragmentation preincubated for 24 hrs followed by H2O2 addition measured after 4 hrs by DAPI staining based inverted phase contrast microscopic analysis; type: functional, cell-based; method in brief: as §1
[3] = Inhibition of H2O2-induced apoptosis in human HBMEC2 cells assessed as normal cells at 1.56 uM preincubated for 24 hrs followed by H2O2 addition measured after 4 hrs by Annexin V-FITC/propidium iodide staining based flow cytometry (reference value: 62.1 %); type: functional, HBMEC-2; set-up: scale not given: the % may be the effect or the level left
Method in brief: (§2)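 Cells were seeded at 3.5×10^4 cells/mL in 6-well plates at 37 °C, 5% CO2. Compound was added at three concentrations for 24 h, then H2O2 (4.8 mM stock solution) to model and drug wells for 4 h. Cells were collected, washed in cold PBS and resuspended in annexin-binding buffer. Staining was annexin V-FITC 10 min, then PI 5 min, in the dark, followed by flow cytometry with quadrant gating.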

HBMEC-2 [4] = test: Inhibition of H2O2-induced apoptosis in human HBMEC2 cells preincubated for 24 hrs followed by H2O2 addition measured after 4 hrs by Annexin V-FITC/propidium iodide staining based flow cytometry; type: functional, cell-based; method in brief: as §2
SH-SY5Y [5] = test: Protection against H2O2-induced apoptosis in human SH-SY5Y cells assessed as increase in cell number at 1.56 to 6.25 uM preincubated for 24 hrs followed by H2O2 addition measured after 4 hrs by Giemsa staining based inverted phase contrast microscopic analysis; type: functional; method in brief: as §1
HBMEC-2 [6] = test: Protection against H2O2-induced apoptosis in human HBMEC2 cells assessed as increase in cell number at 1.56 to 6.25 uM preincubated for 24 hrs followed by H2O2 addition and measured after 4 hrs by Giemsa staining based inverted phase contrast microscopic analysis; type: functional; method in brief: as §1

In the case of COc1cc(CNC(=O)/C=C/c2cc(OC)c(OC)cc2OC)ccc1O, the Activity (HBMEC-2 [1]) is reported as “Active”, the Activity (SH-SY5Y [2]) is reported as “Dose-dependent effect” and the Activity [3] is reported as 70.6%. The inhibition (HBMEC-2 [4]) was “Dose-dependent effect”, the Activity (SH-SY5Y [5]) was “Active” and the Activity (HBMEC-2 [6]) was “Active”.
